Results published in ChEMBL document CHEMBL2177098, “Synthesis and evaluation of novel ¹⁸F labeled 2-pyridinylbenzoxazole and 2-pyridinylbenzothiazole derivatives as ligands for positron emission tomography (PET) imaging of β-amyloid plaques” (J Med Chem, 2012).
Activity calls are given as the source filed them. No cut-off for these calls is given here.

Legend:
Mus musculus [1] = species: Mus musculus; test: Binding affinity to amyloid beta plaques in transgenic C57BL6 mouse cortex expressing APP Swedish mutant/PSEN1 at 370 KBq/100 ul after 1 hr by autoradiographic analysis; details: tested as the 18F-labelled form
In short: (§1)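 Paraffin brain sections from 12-month-old Tg mice (C57BL6, APPswe/PSEN1) and age-matched controls, deparaffinized through xylene and graded ethanol, then PBS (0.2 M, pH 7.4) 30 min. Incubated with 18F tracer (370 KBq per 100 μL) 1 h at room temperature, washed in 40% EtOH, rinsed in water, then phosphor plate exposure 2 h. The same sections were afterwards stained with 0.125% thioflavin S in 10% EtOH for 3 min and washed in 40% EtOH.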

Mus musculus [2] = species: Mus musculus; test: Binding affinity to amyloid beta plaques in transgenic C57BL6 mouse hippocampus expressing APP Swedish mutant/PSEN1 at 370 KBq/100 ul after 1 hr by thioflavinS-staining method; assay type: tissue-based; details: tested as the 18F-labelled form; in short: as §1
[3] = Displacement of [125I]-IMPY from amyloid beta (1 to 42) fibrils after 2 hrs by gamma-counting analysis
In short: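 Competition binding with aggregated Aβ1-42 fibrils and [125I]IMPY (60000−100000 cpm/100 μL) in 0.05% BSA (1 mL total); inhibitors 10⁻⁴−10^−8.5 M in ethanol. Incubated 37 °C for 2 h, then GF/B vacuum filtration with PBS (0.02 M, pH 7.4) washes and γ counting. Three repeats; IC50 converted to Ki by Cheng−Prusoff.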

Mus musculus [4] = species: Mus musculus; test: Binding affinity to amyloid beta plaques in transgenic C57BL6 mouse hippocampus expressing APP Swedish mutant/PSEN1 at 370 KBq/100 ul after 1 hr by autoradiographic analysis; assay type: tissue-based; details: tested as the 18F-labelled form; in short: as §1
Mus musculus [5] = species: Mus musculus; test: Binding affinity to amyloid beta plaques in transgenic C57BL6 mouse cortex expressing APP Swedish mutant/PSEN1 at 370 KBq/100 ul after 1 hr by thioflavinS-staining method; details: tested as the 18F-labelled form; in short: as §1
[6] = biological target: Amyloid-beta precursor protein (Homo sapiens) (UniProt P05067); test: Binding affinity to amyloid beta plaques in Alzheimer patient brain at 370 KBq/100 ul after 1 hr by autoradiographic analysis; details: tested as the 18F-labelled form
Chain of Amyloid-beta precursor protein (Homo sapiens) (P05067 whole entry): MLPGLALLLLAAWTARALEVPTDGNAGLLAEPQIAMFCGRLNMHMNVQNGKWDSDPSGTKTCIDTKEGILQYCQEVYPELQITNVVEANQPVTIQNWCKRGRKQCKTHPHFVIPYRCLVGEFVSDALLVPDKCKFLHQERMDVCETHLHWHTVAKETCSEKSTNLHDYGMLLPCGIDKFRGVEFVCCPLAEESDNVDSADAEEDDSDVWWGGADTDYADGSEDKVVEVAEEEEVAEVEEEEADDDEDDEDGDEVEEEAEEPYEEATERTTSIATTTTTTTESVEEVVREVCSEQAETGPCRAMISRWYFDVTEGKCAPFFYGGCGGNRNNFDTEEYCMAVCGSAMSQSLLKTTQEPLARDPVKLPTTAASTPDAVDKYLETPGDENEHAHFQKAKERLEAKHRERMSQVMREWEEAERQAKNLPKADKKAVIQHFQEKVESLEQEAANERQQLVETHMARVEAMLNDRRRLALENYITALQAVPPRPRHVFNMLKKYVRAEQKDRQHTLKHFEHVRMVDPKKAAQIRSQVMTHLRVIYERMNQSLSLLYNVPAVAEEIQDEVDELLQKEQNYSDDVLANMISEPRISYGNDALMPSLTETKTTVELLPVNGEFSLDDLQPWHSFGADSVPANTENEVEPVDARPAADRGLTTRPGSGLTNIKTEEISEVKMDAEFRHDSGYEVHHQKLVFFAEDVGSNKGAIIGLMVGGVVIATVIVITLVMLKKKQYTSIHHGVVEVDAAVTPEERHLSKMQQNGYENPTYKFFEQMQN

CNc1ccc(-c2nc3ccc(OCCF)cc3s2)cn1
Activity (Mus musculus [1]): Active | Activity (Mus musculus [2]): Active | Ki [3]: 10.1 nM | Activity (Mus musculus [4]): Active | Activity (Mus musculus [5]): Active | Activity [6]: Active
